Experimental data: ChEMBL document CHEMBL1128433, “Novel 1,2-dithiins: synthesis, molecular modeling studies, and antifungal activity” (1995)
≈ marks a conversion by molar mass, not a printed value.

Tests used:
Assay type in all cases: functional
Aspergillus fumigatus [1] = experiment: Antifungal activity against aspergillus fumigatus
How it was run: (§1)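 A. fumigatus grown on SAB agar 3–4 d at 35 °C; conidia used as inoculum at final 1 × 10^3 cfu/mL. Broth microdilution in SAB broth, 2-fold serial dilutions of compound dissolved in ethanol or DMSO. Incubated 48 h at 35 °C. MIC read by eye as the lowest concentration with no visible growth. Amphotericin B reference.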

Candida albicans [2] = experiment: Antifungal activity against candida albicans
How it was run: (§2)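 Candida grown 24 h at 35 °C on YM agar, then 6 h at 35 °C with rotation in GYB broth (2% glucose, 1% yeast extract). Final inoculum 2 × 10^3 cfu/mL. 96-well SAB broth microdilution, 2-fold series from ethanol or DMSO solutions. 24 h at 35 °C; MIC = lowest concentration without visible growth. Amphotericin B reference.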

Cryptococcus neoformans [3] = experiment: Antifungal activity against cryptococcus neoformans
How it was run: (§3)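 C. neoformans grown on YM agar 48 h at 35 °C, then 6 h in GYB broth at 35 °C with rotation. Final inoculum 2 × 10^4 cfu/mL. SAB broth microdilution with 2-fold serial dilutions (compound in ethanol or DMSO). Incubated 48 h at 35 °C; MIC read visually as the lowest concentration with no growth. Amphotericin B reference.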

Aspergillus fumigatus [4] = experiment: Antifungal activity against aspergillus fumigatus WM-1; how it was run: as §1
Candida albicans [5] = experiment: Antifungal activity against candida albicans A-26; how it was run: as §2
Candida albicans [6] = experiment: Antifungal activity against candida albicans B-311; how it was run: as §2
Pichia kudriavzevii = experiment: Antifungal activity against candida krusei GK7831; how it was run: as §2
Candida parapsilosis = experiment: Antifungal activity against candida parapsilosis CP18; details: Lodderomyces parapsilosis; how it was run: as §2
Cryptococcus neoformans [7] = experiment: Antifungal activity against cryptococcus neoformans MI-106; how it was run: as §3
Candida tropicalis = experiment: Antifungal activity against candida tropicalis 1525; how it was run: as §2
Trichophyton rubrum = experiment: Antifungal activity against Trichophyton rubrum ATCC 18762
How it was run: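 T. rubrum grown on SAB agar 5–7 d at 25 °C; conidia as inoculum, final 1 × 10^4 cfu/mL. Compounds in ethanol or DMSO, 2-fold serial dilutions in SAB broth in 96-well plates. Incubated 7 d at 25 °C. MIC taken as the lowest concentration with no visible growth versus the growth-control wells. Amphotericin B was the reference.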

SMILES	MIC (Aspergillus fumigatus [1])	MIC (Candida albicans [2])	MIC (Cryptococcus neoformans [3])	other results
CC1(C)OCC(COCC2=CC=C(COCC3COC(C)(C)O3)SS2)O1 (stereo unspecified)	> 100 µg/mL	> 100 µg/mL	> 100 µg/mL	
OCC1=CC=C(COc2ccc(-n3ccnc3)cc2)SS1	100 µg/mL (≈ 314 µM)	12.5 µg/mL (≈ 39.3 µM)	100 µg/mL (≈ 314 µM)	
C#Cc1cccc(OCC2=CC=C(CO)SS2)c1	6.3 µg/mL (≈ 22.8 µM)	1.6 µg/mL (≈ 5.79 µM)	1.6 µg/mL (≈ 5.79 µM)	
CC1(C)OCC(COCC2=CC=C(CO)SS2)O1 (stereo unspecified)	> 100 µg/mL	> 100 µg/mL	> 100 µg/mL	
CC(C)C(=O)OCC1=CC=C(COC(=O)C(C)C)SS1	6.3 µg/mL (≈ 19.9 µM)	> 100 µg/mL	12.5 µg/mL (≈ 39.5 µM)	
O=C(OCC1=CC=C(CO)SS1)C1CCCC1	3.1 µg/mL (≈ 11.4 µM)	6.3 µg/mL (≈ 23.1 µM)		
OCC1=CC=C(COCC(O)CO)SS1 (stereo unspecified)	> 100 µg/mL	> 100 µg/mL	> 100 µg/mL	
CC(=O)OCC1=CC=C(COC(C)=O)SS1	0.63 µg/mL (≈ 2.42 µM)	1.25 µg/mL (≈ 4.8 µM)	0.63 µg/mL (≈ 2.42 µM)	
OCC1=CC=C(COc2ccccc2O)SS1	12.5 µg/mL (≈ 46.6 µM)	6.3 µg/mL (≈ 23.5 µM)	25 µg/mL (≈ 93.2 µM)	
O=C(OCC1=CC=C(COC(=O)C2CCCC2)SS1)C1CCCC1	> 250 µg/mL	> 250 µg/mL		
O=c1ccc(=O)n(CC2=CC=C(CO)SS2)[nH]1	> 100 µg/mL	> 100 µg/mL	> 100 µg/mL	
OCC1=CC=C(CO)SS1	2 µg/mL (≈ 11.3 µM)	16 µg/mL (≈ 90.8 µM)	31 µg/mL (≈ 176 µM)	
O/N=C/C1=CC=C(/C=N/O)SS1	0.4 µg/mL (≈ 1.98 µM)	0.1 µg/mL (≈ 0.494 µM)	0.8 µg/mL (≈ 3.96 µM)	MIC (Aspergillus fumigatus [4]): 0.2 µg/mL (≈ 0.989 µM); MIC (Candida albicans [5]): 0.2 µg/mL (≈ 0.989 µM); MIC (Candida albicans [6]): 0.1 µg/mL (≈ 0.494 µM); MIC (Pichia kudriavzevii): 6.3 µg/mL (≈ 31.1 µM); MIC (Candida parapsilosis): 0.2 µg/mL (≈ 0.989 µM); MIC (Cryptococcus neoformans [7]): 1.6 µg/mL (≈ 7.91 µM); MIC (Candida tropicalis): 1.6 µg/mL (≈ 7.91 µM); MIC (Trichophyton rubrum): 0.05 µg/mL (≈ 0.247 µM)
O=c1ccc([N+](=O)[O-])cn1CC1=CC=C(CO)SS1	> 100 µg/mL	> 100 µg/mL	100 µg/mL (≈ 335 µM)	
N#CC1=CC=C(CO)SS1	1.6 µg/mL (≈ 9.34 µM)	0.8 µg/mL (≈ 4.67 µM)	0.8 µg/mL (≈ 4.67 µM)	
N#C/C=C/C1=CC=C(CO)SS1	6.3 µg/mL (≈ 31.9 µM)	12.5 µg/mL (≈ 63.4 µM)	3.1 µg/mL (≈ 15.7 µM)	
OCC1=CC=C(COc2ccccn2)SS1	3.1 µg/mL (≈ 12.2 µM)	3.1 µg/mL (≈ 12.2 µM)	3.1 µg/mL (≈ 12.2 µM)	
O=C(OCC1=CC=C(COC(=O)c2ccccc2O)SS1)c1ccccc1O	> 250 µg/mL	> 250 µg/mL		
O=C(OCC1=CC=C(COC(=O)c2ccccc2)SS1)c1ccccc1	> 100 µg/mL	> 100 µg/mL	> 100 µg/mL	
O=C(OCC1=CC=C(CO)SS1)c1ccccc1O	0.2 µg/mL (≈ 0.675 µM)	0.2 µg/mL (≈ 0.675 µM)	0.2 µg/mL (≈ 0.675 µM)	
OCC1=CC=C(/C=N/O)SS1	1.6 µg/mL (≈ 8.45 µM)	1.6 µg/mL (≈ 8.45 µM)	1.6 µg/mL (≈ 8.45 µM)	MIC (Aspergillus fumigatus [4]): 1.6 µg/mL (≈ 8.45 µM); MIC (Candida albicans [5]): 1.6 µg/mL (≈ 8.45 µM); MIC (Candida albicans [6]): 1.6 µg/mL (≈ 8.45 µM); MIC (Pichia kudriavzevii): 6.3 µg/mL (≈ 33.3 µM); MIC (Candida parapsilosis): 3.1 µg/mL (≈ 16.4 µM); MIC (Cryptococcus neoformans [7]): 1.6 µg/mL (≈ 8.45 µM); MIC (Candida tropicalis): 6.3 µg/mL (≈ 33.3 µM); MIC (Trichophyton rubrum): 0.8 µg/mL (≈ 4.23 µM)
CCC(=O)OCC1=CC=C(COC(=O)CC)SS1	3.1 µg/mL (≈ 10.7 µM)	12.5 µg/mL (≈ 43.3 µM)	6.3 µg/mL (≈ 21.8 µM)	
OCC1=CC=C(COc2cccc(O)c2)SS1	> 100 µg/mL	50 µg/mL (≈ 186 µM)	100 µg/mL (≈ 373 µM)	
O=C(OCC1=CC=C(CO)SS1)C1CC1	0.4 µg/mL (≈ 1.64 µM)	3.1 µg/mL (≈ 12.7 µM)	1.6 µg/mL (≈ 6.55 µM)	MIC (Pichia kudriavzevii): 1.25 µg/mL (≈ 5.12 µM); MIC (Candida parapsilosis): 2.5 µg/mL (≈ 10.2 µM); MIC (Candida tropicalis): 1.25 µg/mL (≈ 5.12 µM); MIC (Trichophyton rubrum): 0.31 µg/mL (≈ 1.27 µM)
CN(C)c1cccc(OCC2=CC=C(CO)SS2)c1	100 µg/mL (≈ 338 µM)	> 50 µg/mL	50 µg/mL (≈ 169 µM)	
O=C(OCC1=CC=C(COC(=O)C2CC2)SS1)C1CC1	1.6 µg/mL (≈ 5.12 µM)	6.3 µg/mL (≈ 20.2 µM)	3.1 µg/mL (≈ 9.92 µM)	
O=CC1=CC=C(C=O)SS1	6.3 µg/mL (≈ 36.6 µM)	1.6 µg/mL (≈ 9.29 µM)	1.6 µg/mL (≈ 9.29 µM)	
[N-]=[N+]=NCC1=CC=C(CO)SS1	0.25 µg/mL (≈ 1.24 µM)	0.25 µg/mL (≈ 1.24 µM)	0.25 µg/mL (≈ 1.24 µM)	
